Measurements published in ChEMBL document CHEMBL2203165, “Glycolysis inhibitor screening identifies the bis-geranylacylphloroglucinol protonophore moronone from Moronobea coccinea” (2012).
The source made the active and inactive calls. The calls are words filed in the database; no cut-off is given here.

Key:
[1] = test system: MDA-MB-231; assay: Effect on lactate production in human MDA-MB-231 cells at […] measured per ug of cellular protein after 48 hrs by enzyme based assay (reference value: 40.5 +/- 6 nmol/ug of cellular protein); format: functional
[2] = test system: MDA-MB-231; assay: Effect on lactate production in human MDA-MB-231 cells at […] measured per ug of cellular protein after 24 hrs by enzyme based assay (reference value: 23.6 +/- 2 nmol/ug of cellular protein); format: functional
[3] = test system: MDA-MB-231; assay: Increase in cellular glucose consumption in human MDA-MB-231 cells at […] measured per ug of cellular protein after 48 hrs by enzyme based assay (reference value: 43 +/- 8.4 nmol/ug of cellular protein); format: functional
[4] = test system: MDA-MB-231; assay: Increase in cellular glucose consumption in human MDA-MB-231 cells at […] measured per ug of cellular protein after 24 hrs by enzyme based assay (reference value: 17.2 +/- 2 nmol/ug of cellular protein); format: functional
[5] = test system: MDA-MB-231; assay: Inhibition of cell viability of human MDA-MB-231 cells at 3 mM after 48 hrs by sulforhodamine B method in presence of 1 uM F1F0-ATPase inhibitor oligomycin; format: functional, cell-based
[6] = test system: MDA-MB-231; assay: Inhibition of cell viability of human MDA-MB-231 cells at 3 mM after 48 hrs by sulforhodamine B method in presence of 1 uM mitochondrial ETC complex III inhibitor antimycin A; format: functional, cell-based
[7] = test system: MDA-MB-231; assay: Inhibition of cell viability of human MDA-MB-231 cells at 30 mM after 48 hrs by sulforhodamine B method; format: functional, cell-based
Outline: (§1)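 MDA-MB-231 cells are plated at 3×10^4 per well in RPMI 1640 with 10% FBS. After 24 h, compound diluted in serum-free medium is added, with DMSO below 0.5%. Cells are incubated 48 h at 37 °C and viability is read by sulforhodamine B as % inhibition of untreated control. Concentration-response runs are in half-log steps.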

[8] = test system: MDA-MB-231; assay: Inhibition of cell viability of human MDA-MB-231 cells at 3 mM after 48 hrs by sulforhodamine B method; format: functional; details: MDA-MB-231, 48 h; outline: as §1
[9] = test system: MDA-MB-231; assay: Inhibition of cell viability of human MDA-MB-231 cells at 10 mM after 48 hrs by sulforhodamine B method; format: functional, cell-based; outline: as §1
[10] = test system: MDA-MB-231; assay: Inhibition of cell viability of human MDA-MB-231 cells at 1 mM after 48 hrs by sulforhodamine B method; format: functional; details: MDA-MB-231, 48 h; outline: as §1
[11] = test system: T47D; assay: Decrease in mitochondrial membrane potential in human T47D cells assessed as decline in respiration rate at 3 uM after 48 hrs; format: functional, cell-based
Outline: (§2)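 Oxygen consumption of intact MDA-MB-231 or T47D cells measured with a Clark-type electrode, no FBS present; compound tested at 0.1, 0.3, 1 and 3 μM; rate normalized to untreated control. Average + standard deviation from three independent experiments (n = 3).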

[12] = test system: T47D; assay: Decrease in mitochondrial membrane potential in human T47D cells assessed as decline in respiration rate at 1 uM after 48 hrs; format: functional, cell-based; outline: as §2
[13] = test system: MDA-MB-231; assay: Decrease in mitochondrial membrane potential in human MDA-MB-231 cells assessed as decline in respiration rate at 1 uM after 48 hrs; format: functional, cell-based; outline: as §2
[14] = test system: MDA-MB-231; assay: Stimulation of oligomycin-induced state 4 respiration in human MDA-MB-231 cells at 1 uM; format: functional, cell-based
Outline: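 Oligomycin (1 μM) added to MDA-MB-231 cells in a Clark-type electrode chamber to initiate state 4 respiration. Compound (1 μM) then added and oxygen consumption followed. Rate normalized to untreated control.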

[15] = test system: MDA-MB-231; assay: Increase in cellular respiration in human MDA-MB-231 cells assessed as increase in oxygen consumption at 0.1 to 1 uM after 48 hrs; format: functional, cell-based; outline: as §2
[16] = test system: MDA-MB-231; assay: Decrease in mitochondrial membrane potential in human MDA-MB-231 cells assessed as decline in respiration rate at 3 uM after 48 hrs; format: functional, cell-based; outline: as §2
[17] = test system: MDA-MB-231; assay: Effect on lactate production in human MDA-MB-231 cells at 10 uM measured per ug of cellular protein after 48 hrs by enzyme based assay (reference value: 40.5 +/- 6 nmol/ug of cellular protein); format: functional
[18] = test system: MDA-MB-231; assay: Effect on lactate production in human MDA-MB-231 cells at 3 uM measured per ug of cellular protein after 48 hrs by enzyme based assay (reference value: 40.5 +/- 6 nmol/ug of cellular protein); format: functional
[19] = test system: MDA-MB-231; assay: Effect on lactate production in human MDA-MB-231 cells at 1 uM measured per ug of cellular protein after 48 hrs by enzyme based assay (reference value: 40.5 +/- 6 nmol/ug of cellular protein); format: functional
[20] = test system: MDA-MB-231; assay: Effect on lactate production in human MDA-MB-231 cells at 10 uM measured per ug of cellular protein after 24 hrs by enzyme based assay (reference value: 23.6 +/- 2 nmol/ug of cellular protein); format: functional
[21] = test system: MDA-MB-231; assay: Effect on lactate production in human MDA-MB-231 cells at 3 uM measured per ug of cellular protein after 24 hrs by enzyme based assay (reference value: 23.6 +/- 2 nmol/ug of cellular protein); format: functional
[22] = test system: MDA-MB-231; assay: Effect on lactate production in human MDA-MB-231 cells at 1 uM measured per ug of cellular protein after 24 hrs by enzyme based assay (reference value: 23.6 +/- 2 nmol/ug of cellular protein); format: functional
[23] = test system: MDA-MB-231; assay: Increase in cellular glucose consumption in human MDA-MB-231 cells at 10 uM measured per ug of cellular protein after 48 hrs by enzyme based assay (reference value: 43 +/- 8.4 nmol/ug of cellular protein); format: functional
[24] = test system: MDA-MB-231; assay: Increase in cellular glucose consumption in human MDA-MB-231 cells at 3 uM measured per ug of cellular protein after 48 hrs by enzyme based assay (reference value: 43 +/- 8.4 nmol/ug of cellular protein); format: functional
[25] = test system: MDA-MB-231; assay: Increase in cellular glucose consumption in human MDA-MB-231 cells at 1 uM measured per ug of cellular protein after 48 hrs by enzyme based assay (reference value: 43 +/- 8.4 nmol/ug of cellular protein); format: functional
[26] = test system: MDA-MB-231; assay: Increase in cellular glucose consumption in human MDA-MB-231 cells at 10 uM measured per ug of cellular protein after 24 hrs by enzyme based assay (reference value: 17.2 +/- 2 nmol/ug of cellular protein); format: functional
[27] = test system: MDA-MB-231; assay: Increase in cellular glucose consumption in human MDA-MB-231 cells at 3 uM measured per ug of cellular protein after 24 hrs by enzyme based assay (reference value: 17.2 +/- 2 nmol/ug of cellular protein); format: functional
[28] = test system: MDA-MB-231; assay: Increase in cellular glucose consumption in human MDA-MB-231 cells at 1 uM measured per ug of cellular protein after 24 hrs by enzyme based assay (reference value: 17.2 +/- 2 nmol/ug of cellular protein); format: functional
[29] = test system: MDA-MB-231; assay: Cytotoxicity against human MDA-MB-231 cells assessed as inhibition of cell proliferation/viability at 30 uM in presence of 0.1 uM rotenone mitochondrial electron transport inhibitor; format: functional
Outline: (§3)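 MDA-MB-231 cells in RPMI 1640 with 10% FBS, plated 3×10^4/well; after 24 h, compound diluted in serum-free medium added with or without rotenone (0.1 μM final), DMSO <0.5%. 48 h at 37 °C; viability by sulforhodamine B; % inhibition of untreated control; two independent experiments each in triplicate (n = 6).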

[30] = test system: MDA-MB-231; assay: Cytotoxicity against human MDA-MB-231 cells assessed as inhibition of cell proliferation/viability at 0.1 to 10 uM in presence of 0.1 uM rotenone mitochondrial electron transport inhibitor; format: functional, cell-based; outline: as §3
[31] = test system: T47D; assay: Increase in cellular respiration in human T47D cells assessed as increase in oxygen consumption at 0.1 to 1 uM after 48 hrs; format: functional, cell-based; outline: as §2
[32] = test system: MDA-MB-231; assay: Effect on lactate production in human MDA-MB-231 cells at 0.1 uM measured per ug of cellular protein after 48 hrs by enzyme based assay (reference value: 40.5 +/- 6 nmol/ug of cellular protein); format: functional
[33] = test system: MDA-MB-231; assay: Effect on lactate production in human MDA-MB-231 cells at 0.1 uM measured per ug of cellular protein after 24 hrs by enzyme based assay (reference value: 23.6 +/- 2 nmol/ug of cellular protein); format: functional
[34] = test system: MDA-MB-231; assay: Increase in cellular glucose consumption in human MDA-MB-231 cells at 0.1 uM measured per ug of cellular protein after 48 hrs by enzyme based assay (reference value: 43 +/- 8.4 nmol/ug of cellular protein); format: functional
[35] = test system: MDA-MB-231; assay: Increase in cellular glucose consumption in human MDA-MB-231 cells at 0.1 uM measured per ug of cellular protein after 24 hrs by enzyme based assay (reference value: 17.2 +/- 2 nmol/ug of cellular protein); format: functional
[36] = test system: MDA-MB-231; assay: Inhibition of cell viability of human MDA-MB-231 cells at 0.1 uM after 48 hrs by sulforhodamine B method; format: functional; details: MDA-MB-231, 48 h; outline: as §1

For OC[C@H]1O[C@@H](O)C[C@@H](O)[C@@H]1O, the Activity [1] was 52.8 nmol, the Activity [2] was 26.3 nmol and the Activity [3] was 50.2 nmol. For the same compound, the Activity [4] was 22.5 nmol, the inhibition [5] was “Active” and the inhibition [6] was “Active”. The inhibition [7] was “Active”, the inhibition at 3000 µM [8] was 8% and the inhibition [9] was “Active”. It also gave an inhibition at 1000 µM [10] of 4%.
For CC(C)=CCC/C(C)=C/CC1(C/C=C(\C)CCC=C(C)C)C(O)=CC(=O)C(C(=O)c2ccccc2)=C1O (stereo unspecified) [MORONONE], the Activity [11] was “Active”, the Activity [12] was “Active” and the Activity [13] was “Active”. For the same compound, the Activity [14] was “Active”, the Activity [15] was “Active” and the Activity [16] was “Active”. For the same compound, the Activity [17] was 168.5 nmol, the Activity [18] was 67.3 nmol and the Activity [19] was 49.3 nmol. For the same compound, the Activity [20] was 59.5 nmol, the Activity [21] was 25.4 nmol and the Activity [22] was 21.9 nmol. For the same compound, the Activity [23] was 168.4 nmol, the Activity [24] was 73.4 nmol and the Activity [25] was 44.7 nmol. For the same compound, the Activity [26] was 45.8 nmol, the Activity [27] was 25.9 nmol and the Activity [28] was 26.7 nmol. For the same compound, the “inhibition (INH)” value [29] was 68%, the Activity [30] was “Active” and the Activity [31] was “Active”.
C=C(C)[C@H]1Cc2c(ccc3c2O[C@@H]2COc4cc(OC)c(OC)cc4[C@@H]2C3=O)O1 [ROTENONE] was tested, and the Activity [32] was 190.4 nmol, the Activity [33] was 75.7 nmol and the Activity [34] was 177.6 nmol. It also gave an Activity [35] of 37.5 nmol and an inhibition at 0.1 µM [36] of 7%.
